Substrate in data set [1]: CN1CC=C(Sc2ccccc2)CC1
The experiment in a line: (§1) Tested against Monoamine oxidase B enzyme from bovine liver mitochondria. A digest of the protocol:
(§2)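 Bovine liver mitochondrial MAO-B, 0.05 unit/mL (unit = 1 μmol benzylamine→benzaldehyde per min; equivalent to 3.7 nmol protein), incubated at 37 °C in 0.1 M sodium phosphate pH 7.4. Reaction started by substrate addition, final 0.1–3.0 mM. Product formation monitored spectrophotometrically, initial rates taken 30–180 s after enzyme addition. Apparent Vmax and KM from double reciprocal plot.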

Substrate in data set [2]: CN1CC=C(OC(=O)N(C)C)CC1
The description is as §1. A digest of the protocol:
as §2

Substrate in data set [3]: CN1CC=C(OC(=O)N(C)c2ccccc2)CC1
Described as §1. The essentials:
as §2

Substrate in data set [4]: CN1CC=C(Cc2ccccc2)CC1
The data set is described as §1. The essentials:
as §2

Substrate in data set [5]: CN1CC=C(Oc2ccccc2)CC1
The data set is described as §1. A digest of the protocol:
as §2

B1: Amine oxidase [flavin-containing] B (Bos taurus) (protein)
chain: MSSKCDVVVVGGGISGMAAAKLLHDSGLNVIVLEARDRVGGRTYTLRNQKVKYVDLGGSYVGPTQNHILRLSKELGLETYKVNEVERLIHHTKGKSYPFRGSFPSVWNPITYLDHNNLWRTMDDMGREIPSDAPWKAPLAEQWDLMTMKELLDKICWTESSKQLAILFVNLCVTAEIHEVSALWFLWYVKQCGGTTRIFSTSNGGQERKFVGGSGQVSERIMDLLGDRVKLERPVIHIDQTGENVLVETLNHELYEAKYVISAVPPVLGMKIHFNPPLPMMRNQLITRVPLGSVIKSIVYYKEPFWRNMDYCGSMIIEGEEAPVAYALDDTKPDGSYPAIIGFILAHKARKLARLTKEERLKKLCDLYAKVLGSQEALHPVHYEEKNWCEEQYSGGCYTSYFPPGIMTQYGRVLRQPVGRIYFAGTETATHWSGYMEGAVEAGERAAREILHAMGKIPEDEIWLPEPESVDVPAKPITTTFLQRHLPSVPGLLKLIGLTTIFSATALGFLAHKRGLLVRI
In the case of B1, the Km in data set [1] stood at 80 µM; in data set [2], 7100 µM; in data set [3], 3850 µM; in data set [4] it was 83 µM; in data set [5], 234 µM. For the same protein, the Vmax in data set [1] is 0.274 µM/min; in data set [2], 0.401 µM/min; in data set [3], 0.255 µM/min; in data set [4] it was 0.222 µM/min; in data set [5], 0.161 µM/min.

Broadly, the Km is the substrate concentration at which the rate is half of its maximum. A word on the Vmax: it is the rate approached at saturating substrate.

The record behind these values is ChEMBL document CHEMBL1126092, “Design, synthesis, and biological evaluation of novel 4-substituted 1-methyl-1,2,3,6-tetrahydropyridine analogs of MPTP” (J Med Chem, 1992).
